According to ChEMBL document CHEMBL1147632, “2-(N-acyl) and 2-N-acyl-N(6)-substituted analogues of adenosine and their affinity at the human adenosine receptors” (Bioorg Med Chem Lett, 2004):

Experiments:
Adenosine receptor A2a = Adenosine receptor A2a (Homo sapiens, UniProt P29274); test: Displacement of [3H]NECA from human adenosine A2A receptor in stably transfected CHO cells; type: cell-based
How it was run: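 Radioligand displacement of specific [³H]NECA binding to human recombinant A2A receptor stably expressed in CHO cells; affinity given as Ki (nM).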

Adenosine receptor A1 = molecular target: T1, Adenosine receptor A1 (Homo sapiens, UniProt P30542); test: Displacement of [3H]CCPA from human adenosine A1 receptor expressed in CHO cells; type: cell-based
T1 sequence (P30542 whole entry): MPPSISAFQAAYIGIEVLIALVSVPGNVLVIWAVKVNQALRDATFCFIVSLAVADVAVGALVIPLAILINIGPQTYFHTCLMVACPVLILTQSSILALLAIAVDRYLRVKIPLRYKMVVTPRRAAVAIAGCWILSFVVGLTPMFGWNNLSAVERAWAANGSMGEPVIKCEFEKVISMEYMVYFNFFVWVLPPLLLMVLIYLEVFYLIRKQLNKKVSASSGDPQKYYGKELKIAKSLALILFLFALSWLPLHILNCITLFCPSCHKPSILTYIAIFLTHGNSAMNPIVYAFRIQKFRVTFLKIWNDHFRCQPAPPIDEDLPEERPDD

Adenosine receptor A3 = molecular target: T2, Adenosine receptor A3 (Homo sapiens, UniProt P0DMS8); test: Displacement of [3H]NECA from human adenosine A3 receptor in stably transfected HEK cells; type: cell-based, HEK293
T2 sequence (P0DMS8 whole entry): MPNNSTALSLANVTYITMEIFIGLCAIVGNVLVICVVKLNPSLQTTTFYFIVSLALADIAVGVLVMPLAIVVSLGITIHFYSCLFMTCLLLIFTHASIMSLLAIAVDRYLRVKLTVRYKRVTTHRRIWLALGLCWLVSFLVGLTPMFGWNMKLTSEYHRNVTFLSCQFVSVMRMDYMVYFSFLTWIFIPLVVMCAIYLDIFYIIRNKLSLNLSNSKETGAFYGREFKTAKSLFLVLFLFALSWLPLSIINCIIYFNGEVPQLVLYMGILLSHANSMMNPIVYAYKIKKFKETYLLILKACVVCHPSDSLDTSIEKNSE
How it was run: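 Competition for specific [³H]NECA binding at human recombinant A3 receptor stably transfected into HEK cells; Ki reported in nM.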

[1] = molecular target: Adenosine receptors; A1 & A2a (Homo sapiens) (UniProt P30542+P29274); test: Ratio of binding affinity for adenosine A2A receptor to adenosine A1 receptor; type: protein assay
[2] = molecular target: T3, Adenosine receptor A2b (Homo sapiens) (UniProt P29275); test: Potency NECA-induced signal mediated by human A2B receptor in CHO cells at 100 uM; type: cell-based
T3 sequence (whole entry): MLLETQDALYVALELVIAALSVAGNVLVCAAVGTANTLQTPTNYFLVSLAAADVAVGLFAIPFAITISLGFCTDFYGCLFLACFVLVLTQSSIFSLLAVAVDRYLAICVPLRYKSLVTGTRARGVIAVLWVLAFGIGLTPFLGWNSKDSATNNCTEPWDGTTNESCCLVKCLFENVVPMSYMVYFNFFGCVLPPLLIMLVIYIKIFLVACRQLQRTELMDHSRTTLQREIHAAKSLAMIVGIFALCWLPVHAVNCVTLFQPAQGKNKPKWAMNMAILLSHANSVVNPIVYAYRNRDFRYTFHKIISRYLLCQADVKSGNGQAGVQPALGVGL
How it was run: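 Adenylyl cyclase activation measured in membranes from CHO cells stably transfected with human A2B receptor; test compounds at […], response expressed as percent of maximal NECA signal.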

[3] = molecular target: Adenosine receptors; A1 & A3 (Homo sapiens) (UniProt P30542+P0DMS8); test: Ratio of binding affinity for adenosine A3 receptor to adenosine A1 receptor; type: protein assay

Chain of Adenosine receptor A2a (P29274 whole entry): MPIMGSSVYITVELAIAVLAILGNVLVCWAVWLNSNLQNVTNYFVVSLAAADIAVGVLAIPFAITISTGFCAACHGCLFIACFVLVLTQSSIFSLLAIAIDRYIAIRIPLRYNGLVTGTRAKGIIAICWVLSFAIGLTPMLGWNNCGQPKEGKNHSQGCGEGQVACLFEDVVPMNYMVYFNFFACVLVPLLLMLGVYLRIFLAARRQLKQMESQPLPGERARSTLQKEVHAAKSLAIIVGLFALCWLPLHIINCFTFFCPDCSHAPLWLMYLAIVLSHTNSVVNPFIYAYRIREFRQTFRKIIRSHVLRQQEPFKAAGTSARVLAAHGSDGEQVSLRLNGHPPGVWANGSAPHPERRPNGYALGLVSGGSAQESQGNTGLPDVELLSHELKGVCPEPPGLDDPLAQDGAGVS
Chain of Adenosine receptors; A1 & A2a (Homo sapiens) (P29274 whole entry, looked up, one chain of several): as the sequence (P29274 whole entry) above

Compound	Ki (Adenosine receptor A2a) [µM]	Ki (Adenosine receptor A1) [µM]	Ki (Adenosine receptor A3) [µM]	Ratio [1]	Potency [2] [%]	Ratio [3]
Nc1nc(NC(=O)CCC2CCCC2)nc2c1ncn2[C@@H]1O[C@H](CO)[C@@H](O)[C@H]1O	2	0.252	1.04	8	< 20	4
CCNc1nc(NC(=O)CC2CCCCC2)nc2c1ncn2[C@@H]1O[C@H](CO)[C@@H](O)[C@H]1O	7.75	0.207	0.181	37	< 20	0.9
Nc1nc(NC(=O)CCc2ccccc2)nc2c1ncn2[C@@H]1O[C@H](CO)[C@@H](O)[C@H]1O	4.57	0.432	2.71	11	< 20	6
Nc1nc(NC(=O)C2CCCCC2)nc2c1ncn2[C@@H]1O[C@H](CO)[C@@H](O)[C@H]1O	1.78	1.62	2.76	1.1	< 20	1.7
O=C(CCC1CCCC1)Nc1nc(NC2CCCC2)c2ncn([C@@H]3O[C@H](CO)[C@@H](O)[C@H]3O)c2n1	2.18	0.0318	1.41	69	< 20	44
Nc1nc(NC(=O)/C=C/c2ccccc2)nc2c1ncn2[C@@H]1O[C@H](CO)[C@@H](O)[C@H]1O	4.1	0.0707	0.9	58	< 20	13
Nc1nc(NC(=O)CC2CCCCC2)nc2c1ncn2[C@@H]1O[C@H](CO)[C@@H](O)[C@H]1O	2.41	0.342	1.23	7	< 20	4
OC[C@H]1O[C@@H](n2cnc3c(NC4CCCC4)nc(Cl)nc32)[C@H](O)[C@@H]1O					< 20	
O=C(CCc1ccccc1)Nc1nc(NC2CCCC2)c2ncn([C@@H]3O[C@H](CO)[C@@H](O)[C@H]3O)c2n1	5.66	0.0207	1.25	273	< 20	60
Nc1nc(NC(=O)CCCC2CCCCC2)nc2c1ncn2[C@@H]1O[C@H](CO)[C@@H](O)[C@H]1O	1.94	0.733	1.06	3	< 20	1.4
CCNC(=O)[C@H]1O[C@@H](n2cnc3c(N)nc(NC(=O)CCC4CCCC4)nc32)[C@H](O)[C@@H]1O	10.8	5.45	1.01	2	< 20	0.2
